Published values from different studies.
Protocols differ between the studies behind these lines.
Oprm1: Mu-type opioid receptor (Oprm1, Rattus norvegicus, UniProt P33535)

SMILES | target | assay | setting | endpoint | value
Cn1cc(-c2cccc(N3CCc4c(sc5c4CC(C)(C)C5)C3=O)c2CO)cc(Nc2ccncn2)c1=O | Mast/stem cell growth factor receptor Kit (KIT, Homo sapiens, UniProt P10721, T670I) | enzyme activity, inhibitor | 1 µM | inhibition | 0%
OC[C@H]1CNCCN1C[C@@H]1CCCN1C[C@H](CC1CCCCC1)N1CCN(CCC23CC4CC(CC(C4)C2)C3)[C@H](Cc2ccc(O)cc2)C1 | Oprm1 | ligand displacement, radioligand | 0.5 µM, 1 h, pH 7.5, cell membranes | remaining binding | 108%
Cc1nn(C)cc1-c1nc2c(N3CCN(Cc4ccc(Cl)cc4)CC3)c(Cl)cnc2[nH]1 | Mast/stem cell growth factor receptor Kit (KIT, Homo sapiens, UniProt P10721, D816H) | binding, competition with immobilised ligand | 1 µM | remaining binding | 71%
Cn1cc(-c2cc(F)cc(N3CCn4c(cc5c4CCCC5)C3=O)c2CO)cc(Nc2ccc(N3CCN(C4COC4)CC3)cn2)c1=O | Phosphatidylinositol 4-kinase alpha (PI4KA, Homo sapiens, UniProt P42356) | enzyme activity, inhibitor | 0.1 µM | inhibition | 6%
CC[C@@H](C)[C@@H]1CN([C@@H](CC2CCCCC2)CN2CCC[C@H]2CN2CCNC[C@@H]2CO)CCN1CCc1ccc(Cl)c(Cl)c1 | Oprm1 | ligand displacement, radioligand | 0.5 µM, 1 h, pH 7.5, cell membranes | remaining binding | 97.8%
C#Cc1n[nH]c2c(-c3cn(C(C)c4ccccn4)c(=O)[nH]c3=O)cc(F)cc12 (stereo not drawn) | Myosin light chain kinase, smooth muscle (MYLK, Homo sapiens, UniProt Q15746) | enzyme activity, inhibitor | 1 µM | inhibition | 4%
CC[C@@H](C)[C@@H]1CN([C@@H](CC2CCCCC2)CN2CCC[C@H]2CN2CCNC[C@@H]2CO)CCN1CCC12CC3CC(CC(C3)C1)C2 | Oprm1 | ligand displacement, radioligand | 0.5 µM, 1 h, pH 7.5, cell membranes | remaining binding | 101%
COc1ncccc1-c1cnn2ccc(N3CCN(C(=O)OC(C)C)CC3)nc12 | Casein kinase II subunit alpha (CSNK2A1, Homo sapiens, UniProt P68400) | binding, competition with immobilised ligand | 1 µM | remaining binding | 79%
Oc1ccc(C[C@@H]2CN([C@H](Cc3ccc4ccccc4c3)CN3CCC[C@H]3CN3CCNC[C@@H]3Cc3ccc4ccccc4c3)CCN2CCC23CC4CC(CC(C4)C2)C3)cc1 | Oprm1 | ligand displacement, radioligand | 0.5 µM, 1 h, pH 7.5, cell membranes | remaining binding | 112%
O=C(c1cc(O)c(O)c([N+](=O)[O-])c1)c1ccccc1F | Transthyretin (TTR, Homo sapiens, UniProt P02766) | binding, SPR |  | koff | 0.132 s⁻¹
Nc1ncc(-c2nc(N3CCOCC3)nc(N3CCOCC3)n2)c(C(F)F)n1 | Mast/stem cell growth factor receptor Kit (KIT, Homo sapiens, UniProt P10721, V559D) | binding, competition with immobilised ligand | 10 µM | remaining binding | 18%
CC(C)(C)c1nc2c(s1)c1nc(N)ncc1c1ccc(NS(=O)(=O)c3c(F)cccc3F)c(F)c12 | Tau-tubulin kinase 1 (TTBK1, Homo sapiens, UniProt Q5TCY1) | enzyme activity, inhibitor, radiometric | 1 µM | remaining activity | 79%
